Results published in ChEMBL document CHEMBL1153967, “Discovery of substituted 4-anilino-2-arylpyrimidines as a new series of apoptosis inducers using a cell- and caspase-based high throughput screening assay. 2. Structure-activity relationships of the 2-aryl group” (Bioorg Med Chem Lett, 2009).
Activity calls are given as the source filed them. The rule behind the calls is not given here.

Assays:
[1] = test system: T47D; assay: Induction of apoptosis in human T47D cells assessed as caspase activation after 48 hrs by HTS assay; type: functional, cell-based
Outline: (§1)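 Cell-based caspase-3 activation HTS read with a proprietary fluorescent caspase-3 substrate in T47D, HCT116 and SNU398 cells. Compounds applied for 48 h, highest level 10 µM. EC50 reported as mean ± SEM of three or more experiments.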

[2] = test system: HCT-116; assay: Induction of apoptosis in human HCT116 cells assessed as caspase activation after 48 hrs by HTS assay; type: functional, cell-based; conditions: HCT-116, 48 h; outline: as §1
[3] = test system: SNU-398; assay: Induction of apoptosis in human SNU398 cells assessed as caspase activation after 48 hrs by HTS assay; type: functional, cell-based; conditions: SNU-398, 48 h; outline: as §1
[4] = test system: SNU-398; assay: Growth inhibition of human SNU398 cells after 48 hrs; type: functional; conditions: SNU-398, 48 h
Outline: (§2)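 96-well growth-inhibition (GI50) format, run in parallel in T47D breast, HCT116 colon and SNU398 hepatocellular carcinoma cells.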

[5] = Inhibition of tubulin polymerization up to 50 uM
[6] = test system: T47D; assay: Growth inhibition of human T47D cells after 48 hrs; type: functional; outline: as §2
[7] = test system: HCT-116; assay: Growth inhibition of human HCT116 cells after 48 hrs; type: functional; conditions: HCT-116, 48 h; outline: as §2
[8] = Inhibition of tubulin polymerization
[9] = test system: T47D; assay: Induction of apoptosis in human T47D cells assessed as accumulation at subG1 phase at 0.05 uM after 48 hrs by flow cytometry analysis; type: functional
Outline: (§3)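 T47D cells treated at 0.05 µM for 24 h or 48 h at 37 °C alongside untreated controls. Cells stained with propidium iodide and analysed by flow cytometry. Percentages in sub-G1, G1, S and G2/M read from DNA-content histograms.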

[10] = test system: T47D; assay: Induction of apoptosis in human T47D cells assessed as accumulation at subG1 phase at 0.05 uM after 24 hrs by flow cytometry analysis; type: functional; outline: as §3
[11] = test system: T47D; assay: Induction of apoptosis in human T47D cells assessed as accumulation at G2/M phase at 0.05 uM after 24 hrs by flow cytometry analysis; type: functional; outline: as §3
[12] = test system: T47D; assay: Induction of apoptosis in human T47D cells assessed as accumulation at S phase at 0.05 uM after 24 hrs by flow cytometry analysis; type: functional; outline: as §3
[13] = test system: T47D; assay: Induction of apoptosis in human T47D cells assessed as accumulation at G1 phase at 0.05 uM after 24 hrs by flow cytometry analysis; type: functional; outline: as §3
[14] = test system: T47D; assay: Induction of apoptosis in human T47D cells assessed as accumulation at G2/M phase at 0.05 uM after 48 hrs by flow cytometry analysis; type: functional; outline: as §3
[15] = test system: T47D; assay: Induction of apoptosis in human T47D cells assessed as accumulation at G1 phase at 0.05 uM after 48 hrs by flow cytometry analysis; type: functional; outline: as §3
[16] = test system: T47D; assay: Induction of apoptosis in human T47D cells assessed as accumulation at S phase at 0.05 uM after 48 hrs by flow cytometry analysis; type: functional; outline: as §3

| SMILES | EC50 [1] [nM] | EC50 [2] [nM] | EC50 [3] [nM] | further results |
| --- | --- | --- | --- | --- |
| COc1cccc(Nc2cc(C(F)(F)F)nc(C3CCCCN3)n2)c1 (stereo not drawn) | > 10000 | > 10000 | > 10000 | – |
| COc1ccc(N2CCCCC2)c(Nc2cc(C(F)(F)F)nc(-c3cccnc3)n2)c1 | > 10000 | > 10000 | > 10000 | – |
| Cc1ccc(O)cc1Nc1cc(C(F)(F)F)nc(-c2cnccn2)n1 | 190 | > 10000 | > 10000 | – |
| COc1ccc(Cl)c(Nc2cc(C(F)(F)F)nc(-c3c(Cl)cncc3Cl)n2)c1 | > 10000 | > 10000 | > 10000 | – |
| Cc1ccc(C)c(Nc2cc(C(F)(F)F)nc(-c3ccncc3)n2)c1 | 120 | 610 | – | – |
| COc1ccc(Nc2cc(C(F)(F)F)nc(-c3cccnc3)n2)cc1 | > 10000 | > 10000 | > 10000 | – |
| Oc1ccc(Cl)c(Nc2cc(C(F)(F)F)nc(-c3cnccn3)n2)c1 | 560 | > 10000 | > 10000 | – |
| COc1ccc(Cl)c(Nc2cc(C(F)(F)F)nc(-c3ccncc3)n2)c1 | 100 | 960 | – | – |
| COc1ccc(Cl)cc1Nc1cc(C(F)(F)F)nc(-c2cccnc2)n1 | 360 | 610 | 440 | – |
| COc1cccc(Nc2cc(C(F)(F)F)nc(-c3ccncc3)n2)c1 | 1300 | > 10000 | > 10000 | – |
| COc1cccc(Nc2cc(C(F)(F)F)nc(-c3cccnc3)n2)c1 | 340 | > 10000 | > 10000 | GI50 [4]: 6400 nM; Activity [5]: inactive; GI50 [6]: 94 nM; GI50 [7]: > 10000 nM |
| FC(F)(F)c1cc(Nc2cccc(-c3ccccc3)c2)nc(-c2cccnc2)n1 | > 10000 | > 10000 | > 10000 | – |
| COc1ccc(OC)c(Nc2cc(-c3ccccn3)nc(-c3ccccn3)n2)c1 | 420 | 330 | 160 | GI50 [4]: 410 nM; GI50 [6]: 240 nM; GI50 [7]: 130 nM |
| COc1ccc(Nc2cc(C(F)(F)F)nc(-c3ccncc3)n2)cc1 | > 10000 | > 10000 | > 10000 | – |
| COc1ccc(OC)c(Nc2nc(-c3ccccn3)ncc2OC)c1 | > 10000 | > 10000 | > 10000 | – |
| COc1cc(Nc2cc(C(F)(F)F)nc(-c3cnccn3)n2)cc(OC)c1 | 130 | > 10000 | > 10000 | – |
| COc1cccc(Nc2nc(-c3ccccn3)ncc2OC)c1 | > 10000 | > 10000 | > 10000 | – |
| COc1cccc(Nc2cc(C(F)(F)F)nc(-c3ccccn3)n2)c1 | 360 | 6000 | 3700 | – |
| Oc1ccc(Cl)c(Nc2cc(C(F)(F)F)nc(-c3cccnc3)n2)c1 | 230 | > 10000 | > 10000 | – |
| COc1ccc(Cl)c(Nc2cc(C(F)(F)F)nc(-c3cccnc3)n2)c1 | 140 | 930 | 820 | – |
| FC(F)(F)c1cc(Nc2cccc(Cl)c2)nc(-c2cccnc2)n1 | > 10000 | > 10000 | > 10000 | – |
| COc1cccc(Nc2cc(C(F)(F)F)nc(-c3ccccc3)n2)c1 | > 10000 | > 10000 | > 10000 | – |
| COc1ccc(Oc2ccccc2)cc1Nc1cc(C(F)(F)F)nc(-c2cccnc2)n1 | 1500 | 3300 | 5000 | – |
| COc1ccc(Cl)c(Nc2cc(C)nc(N3CCOCC3)n2)c1 | > 10000 | > 10000 | > 10000 | – |
| Oc1cccc(Nc2cc(C(F)(F)F)nc(-c3ccncc3)n2)c1 | 680 | 3100 | – | – |
| Oc1cccc(Nc2cc(C(F)(F)F)nc(-c3cccnc3)n2)c1 | 970 | > 10000 | > 10000 | – |

Now those with a lower EC50 [1], led by results:

| EC50 [1] [nM] | EC50 [2] [nM] | EC50 [3] [nM] | SMILES | further results |
| --- | --- | --- | --- | --- |
| 96 | 130 | 130 | COc1ccc(C)cc1Nc1cc(C(F)(F)F)nc(-c2cccnc2)n1 | – |
| 87 | > 10000 | 5500 | Cc1ccc(O)cc1Nc1cc(C(F)(F)F)nc(-c2cccnc2)n1 | – |
| 82 | 2900 | 1400 | COc1cc(Nc2cc(C(F)(F)F)nc(-c3cccnc3)n2)cc(OC)c1 | GI50 [4]: 1000 nM; GI50 [6]: 61 nM; GI50 [7]: 1300 nM |
| 77 | 1100 | – | Oc1ccc(Cl)c(Nc2cc(C(F)(F)F)nc(-c3ccncc3)n2)c1 | – |
| 76 | 160 | – | COc1ccc(C)cc1Nc1cc(C(F)(F)F)nc(-c2ccncc2)n1 | – |
| 48 | 2000 | – | Cc1ccc(O)cc1Nc1cc(C(F)(F)F)nc(-c2ccncc2)n1 | – |
| 48 | 410 | 280 | COc1ccc(OC)c(Nc2cc(C(F)(F)F)nc(-c3cnccn3)n2)c1 | – |
| 34 | 240 | – | COc1cc(Nc2cc(C(F)(F)F)nc(-c3ccncc3)n2)cc(OC)c1 | GI50 [4]: 270 nM; GI50 [6]: 36 nM; GI50 [7]: 270 nM |
| 25 | 120 | – | COc1ccc(C)c(Nc2cc(C(F)(F)F)nc(-c3ccncc3)n2)c1 | – |
| 24 | 170 | 130 | COc1ccc(OC)c(Nc2cc(C(F)(F)F)nc(-c3cccnc3)n2)c1 | IC50 [8]: 500 nM; Activity [9]: 19%; GI50 [4]: 68 nM; Activity [10]: 7%; Activity [11]: 53%; GI50 [6]: 95 nM; Activity [12]: 6%; Activity [13]: 32%; GI50 [7]: 180 nM; Activity [14]: 43%; Activity [15]: 31%; Activity [16]: 7% |
| 18 | 190 | 110 | COc1ccc(OC)c(Nc2cc(C(F)(F)F)nc(-c3ccccn3)n2)c1 | – |
